These results are taken from publication PMC9472799 (Biomacromolecules, 2022).

Type in all cases: biochemical
Experiment [1] concerns the target T1, sickle hemoglobin (HbS) (Homo sapiens, UniProt P68871+P69905, P68871:E7V). The experiment is described as follows: NMR binding. Summed up: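 HbS labelled at cysteine thiols with rhodamine red (donor) or Cy5 (acceptor) after TCEP reduction; free dye dialysed away. Donor and acceptor HbS mixed 1:5 at 25 μM. Incubated 2 h at room temperature with test compound at seven concentrations (0.1–1000 μM) or DMSO. Vacuum argon degassed 10 min to deoxygenate. Donor fluorescence lifetime read; FRET efficiency E = 1 − τDA/τD.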

The target in experiment [2] is T1, sickle hemoglobin (HbS). The experiment is described as follows: FLT-FRET dose response and DLS.
In experiment [3] the target is T1, sickle hemoglobin (HbS). Description: DLS oligomer size and FLT-FRET with purified deoxy-HbS.

The IC50 is the point on the concentration scale where inhibition reaches its midpoint. Low values mean greater potency in that assay, high ones weaker potency in that assay. Turning to `CN1C(=O)CCS(=O)(=O)C1c1ccc(Cl)cc1` (stereo not drawn) [chlormezanone], the concentration for half-maximal inhibition (IC50) at sickle hemoglobin (HbS) [1] is more than 100 µM. Consider `COc1ccc(-c2ccc(=N)n(CCCC(=O)O)n2)cc1` [gabazine], for which the “FLT-FRET dose response and DLS (100 μM) with purified deoxy-HbS” value on sickle hemoglobin (HbS) [2] is “all three compounds significantly decreased the oligomer size relative to control (and to the same extent as voxelotor)”. `CC(C)n1nccc1-c1ncccc1COc1cccc(O)c1C=O` [voxelotor]: the “DLS oligomer size and FLT-FRET with purified deoxy-HbS” value at sickle hemoglobin (HbS) [3] is on record as “voxelotor (a compound that increases hemoglobin oxygen binding affinity), which dramatically reduced the mean oligomer size (Figure 1A)”.
